# Test results: PMC11700703 (Nature cardiovascular research, 2024)
# Entries after “also recorded” stand apart in the source; their conditions may differ.
# Key:
# [1] = tested on: F1FO-ATP synthase (ATPase activity); assay: F1FO-ATPase activity assay; format: biochemical, rat; details: P888 (2μM) co-incubation with cTnI (2μg); n=3 independent experiments
# In short: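 Rat heart mitochondria (4 μg, solubilized) were captured on anti-ATP synthase antibody plates and co-incubated with recombinant human cTnI (2 μg) ± test peptide (2 μM). Absorbance was read over 120 min. Oligomycin served as negative control. n=3 independent experiments, each in 3–4 replicates; two-way ANOVA with Sidak correction.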
# [2] = tested on: mitochondria of rat hearts after myocardial IR; assay: Rat in vivo LAD ligation IR: mitochondrial oxygen consumption after IR; details: 3mg/kg IP at reperfusion, 24 hours after reperfusion, n=15
# [3] = biological target: cTnI binding to immune-captured ATP synthase (UniProt P19429+P31399); assay: Inhibition of cTnI binding to ATP synthase by ELISA; format: rat heart mitochondria; recombinant human cTnI; details: P888 2μM
# cTnI binding to immune-captured ATP synthase, sequence (P19429 whole entry): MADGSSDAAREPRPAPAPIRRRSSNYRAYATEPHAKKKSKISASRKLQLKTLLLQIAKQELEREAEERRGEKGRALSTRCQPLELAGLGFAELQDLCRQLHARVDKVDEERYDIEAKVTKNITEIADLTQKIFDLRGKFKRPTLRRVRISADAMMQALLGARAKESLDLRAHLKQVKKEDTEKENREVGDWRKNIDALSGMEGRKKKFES
# cTnI binding to immune-captured ATP synthase, sequence (P31399 2-161 limits assumed): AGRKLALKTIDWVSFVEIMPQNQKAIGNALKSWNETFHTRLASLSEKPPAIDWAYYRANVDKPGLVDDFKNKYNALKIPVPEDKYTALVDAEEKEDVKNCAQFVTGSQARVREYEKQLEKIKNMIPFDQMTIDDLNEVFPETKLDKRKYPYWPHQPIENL
# In short: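 ELISA on anti-ATP synthase antibody plates blocked with 2% BSA. Plates were co-incubated with solubilized rat heart mitochondria (4 μg) and recombinant human cTnI (2 μg) ± test peptide (2 μM). After washing, bound cTnI was detected with HRP anti-cTnI antibody (1:5000, 1 h), then TMB, stopped with 2N sulfuric acid; absorbance at 450 nm.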
substance,measurement,setting,value
A2GRKLALKTI11 [P888],prevention of cTnI-induced increase in ATPase activity,[1],blocked the cTnI-induced increase in ATPase activity; also recorded: P888 co-incubation prevents this effect; also recorded: inhibited cTnI-induced increase in ATPase activity in vitro
same,mitochondrial respiration after IR,[2],no significant effect of P888 on mitochondrial function
same,inhibition of cTnI binding to the immune-captured ATP synthase,"[3]; cTnI (2μg), n=3",~ 78%
same,inhibition of cTnI binding to ATP synthase,"[3]; n=3, result in words",binding is inhibited in the presence of P888; also recorded: inhibited cTnI binding to ATP synthase
